Assay results as given in ChEMBL document CHEMBL1138199, “Identification of compounds with anti-West Nile Virus activity” (J Med Chem, 2006).

Key:
BHK-21 [1] = assay: Cytotoxicity against BHK21 cell line by MTT assay; type: functional; details: Mesocricetus auratus
Outline: (§1)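 MTT cytotoxicity assay run in BHK-21 and Vero cells on compounds giving >50% Rluc inhibition in the primary screens; CC50 reported in µM.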

[2] = Therapeutic index (CC50/EC50) in BHK21 cells; type: cell-based, BHK-21; details: hamster, read-out: Ratio CC50/EC50
Outline: (§2)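 TI computed as CC50/EC50, using MTT CC50 and replicon EC50 in BHK-21 cells, or MTT CC50 and Rluc-FL-WNV EC50 in Vero cells.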

West Nile virus [3] = assay: Inhibition of West Nile viral Rluc-Neo-Rep in BHK21 cell line; type: functional, organism-based; details: BHK-21
Outline: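 BHK-21 cell line stably carrying Rluc-Neo-Rep replicon; inhibition read as suppression of Renilla luciferase signal. Initial screen at 30 µM, 1% DMSO final; EC50 (µM) then determined.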

[4] = Therapeutic index (CC50/EC50) in Vero cells; type: cell-based; details: monkey, read-out: Ratio CC50/EC50; outline: as §2
West Nile virus [5] = assay: Inhibition of Rluc-FL-WNV replicon in Vero cells; type: functional, organism-based
Outline: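 Vero cells infected with full-length WNV carrying Renilla luciferase reporter (Rluc-FL-WNV), covering entry, replication and assembly; inhibition read as suppression of luciferase signal. Compounds first screened at 30 µM in 1% DMSO final, then EC50 (µM) determined.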

Vero = assay: Cytotoxicity against Vero cells by MTT assay; type: functional; details: Chlorocebus sabaeus; outline: as §1
BHK-21 [6] = assay: Inhibition of West Nile virus VLP replicon in BHK21 cell line; type: functional, cell-based; details: Mesocricetus auratus
Outline: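 Naive BHK-21 cells infected with virus-like particles, made by expressing WNV structural proteins in cells carrying the Rluc-Neo-Rep replicon, which package replicon RNA. This captures entry and replication but not assembly. Inhibition is read as suppression of Renilla luciferase signal. Compounds were given in 1% DMSO final, and EC50 is in µM.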

Row | Compound | CC50 (BHK-21 [1]) [µM] | selectivity ratio [2] | EC50 (West Nile virus [3]) [µM] | selectivity ratio [4] | EC50 (West Nile virus [5]) [µM] | CC50 (Vero) [µM] | EC50 (BHK-21 [6]) [µM]
1 | CC(C)(C)C(=O)N1N=C(C(C)(C)C)CC1c1ccc(Cl)cc1 (stereo unspecified) | 60 | 2.2 | 27 | – | – | – | –
2 | O=C(Cc1ccc(Cl)cc1)N1N=C(c2ccco2)CC1c1ccc(Br)cc1 (stereo unspecified) | > 300 | > 15 | 20 | – | – | – | –
3 | CC(C)(C)C1=NN(C(=O)c2ccccc2)C(c2ccc(Cl)cc2)C1 (stereo unspecified) | 65 | 1.1 | 57 | – | – | – | –
4 | CN1CCN(C(=O)c2cccc3c(NC4CCN(Cc5ccccc5)CC4)c4ccccc4nc23)CC1 | 300 | 20 | 15 | 3.6 | 22 | 80 | 20
5 | CN1CCN(C(=O)c2ccc3nc4ccccc4c(NC4CCN(Cc5ccccc5)CC4)c3c2)CC1 | 100 | 3.6 | 28 | 3.2 | 25 | 80 | 25
6 | CN1CCN(C(=O)c2ccc3c(NCCc4c[nH]c5ccccc45)c4ccccc4nc3c2)CC1 | 150 | 11 | 13.7 | < 1.5 | > 30 | 45 | 10
7 | CCN(CC)C(=O)c1ccc2c(NCCc3c[nH]c4ccccc34)c3ccccc3nc2c1 | 125 | 18 | 7 | 1.8 | 25 | 45 | 7
8 | O=C(c1ccccc1)N1N=C(c2ccccc2)CC1c1ccc(Cl)cc1 (stereo unspecified) | 250 | 12.5 | 20 | – | – | – | –
9 | O=C(Cc1ccc(Cl)cc1)N1N=C(c2cccs2)CC1c1ccc(Cl)cc1 (stereo unspecified) | > 300 | > 16 | 19 | – | – | – | –
10 | CCN(CC)C(=O)c1ccc2nc3ccccc3c(NC3CCN(Cc4ccccc4)CC3)c2c1 | 120 | 5.4 | 22 | 2.5 | 20 | 50 | 22
11 | CCN(CC)C(=O)c1ccc2nc3ccccc3c(NCCc3c[nH]c4ccccc34)c2c1 | 110 | 4.4 | 25 | 5 | 15 | 75 | 20
12 | CN1CCN(C(=O)c2ccc3c(NC4CCN(Cc5ccccc5)CC4)c4ccccc4nc3c2)CC1 | 150 | 9.7 | 15.5 | 2.7 | 30 | 80 | 8
13 | O=C(c1ccccc1)N1N=C(c2cccs2)CC1c1ccc([N+](=O)[O-])cc1 (stereo unspecified) | > 300 | > 1.5 | 200 | – | – | – | –
14 | CC(C)(C)C(=O)N1N=C(c2cccs2)CC1c1ccc(Cl)cc1 (stereo unspecified) | 90 | 1.5 | 60 | – | – | – | –
15 | O=C(c1ccccc1)N1N=C(c2cccs2)CC1c1ccc(F)cc1 (stereo unspecified) | 100 | 1.7 | 59 | – | – | – | –
16 | CCN(CC)C(=O)c1cccc2c(NCCc3c[nH]c4ccccc34)c3ccccc3nc12 | 150 | 16 | 9.2 | 2.5 | 20 | 50 | 9

Row | Compound | CC50 (BHK-21 [1]) [µM] | selectivity ratio [2] | EC50 (West Nile virus [3]) [µM] | selectivity ratio [4] | EC50 (West Nile virus [5]) [µM] | CC50 (Vero) [µM] | EC50 (BHK-21 [6]) [µM]
17 | COc1ccc(C2CC(c3cccs3)=NN2C(=O)Cc2ccc(Cl)cc2)cc1 (stereo unspecified) | > 300 | > 10 | 30 | – | – | – | –
18 | O=C(c1cccc2c(NCCc3c[nH]c4ccccc34)c3ccccc3nc12)N1CCOCC1 | 250 | 13 | 20 | < 2 | > 30 | 60 | 23
19 | CN1CCN(C(=O)c2ccc3nc4ccccc4c(NCCc4c[nH]c5ccccc45)c3c2)CC1 | 170 | 6.1 | 28 | 2.6 | 25 | 65 | 27
20 | CN1CCN(C(=O)c2ccc3nc4ccccc4c(Oc4ccccc4)c3c2)CC1 | 100 | 4.7 | 21 | 4 | 20 | 80 | 20
21 | CCN(CC)C(=O)c1ccc2c(NC3CCN(Cc4ccccc4)CC3)c3ccccc3nc2c1 | 150 | 12 | 12.5 | 2.7 | 20 | 55 | 6
22 | O=C(c1ccc([N+](=O)[O-])cc1)N1N=C(c2cccs2)CC1c1ccc(Cl)cc1 (stereo unspecified) | > 300 | > 1.3 | 225 | – | – | – | –
23 | O=C(Cc1ccccc1)N1N=C(c2cccs2)CC1c1ccc(Cl)cc1 (stereo unspecified) | 65 | 3.3 | 20 | – | – | – | –
24 | O=C(c1ccccc1)N1N=C(c2cccs2)CC1c1ccc(Br)cc1 (stereo unspecified) | > 300 | > 12 | 25 | – | > 30 | – | –
25 | COc1ccc(C2CC(c3cccs3)=NN2C(=O)c2ccccc2)cc1 (stereo unspecified) | > 300 | > 4.8 | 63 | – | > 30 | – | –
26 | CCN(CC)C(=O)c1cccc2c(NC3CCN(Cc4ccccc4)CC3)c3ccccc3nc12 | 350 | 44 | 8 | 3.4 | 22 | 75 | 20
27 | CN1CCN(C(=O)c2cccc3c(NCCc4c[nH]c5ccccc45)c4ccccc4nc23)CC1 | 150 | 14 | 10.5 | 2.8 | 18 | 50 | 17
28 | O=C(Cc1ccc(Cl)cc1)N1N=C(c2cccs2)CC1c1ccc(Br)cc1 (stereo unspecified) | > 300 | > 16 | 19 | – | – | – | –
29 | O=C(c1ccccc1)N1N=C(c2ccc(Br)s2)CC1c1ccc(Cl)cc1 (stereo unspecified) | > 300 | > 18 | 17 | – | – | – | –
30 | CN1CCN(C(=O)c2ccc3c(Oc4ccccc4)c4ccccc4nc3c2)CC1 | 100 | 3.6 | 28 | 1.4 | 28 | 40 | 18
31 | O=C(c1cccc2c(Oc3ccccc3)c3ccccc3nc12)N1CCOCC1 | 155 | < 5.1 | > 30 | 2 | 22 | 45 | > 30
32 | O=C(c1cccc2c(NC3CCN(Cc4ccccc4)CC3)c3ccccc3nc12)N1CCOCC1 | 300 | 15 | 20 | < 3 | > 30 | 90 | 20
